Data: the EternaBench riboswitch data

System: MS2 coat protein
Assay: apparent Kd, MS2 coat protein; higher = weaker binding; RNA-MaP array; FMN 200 µM where present
Summary of the method: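 Stalled E. coli RNA polymerase produced the designs on Illumina sequencing-chip clusters. SNAP-549-labelled MS2 coat protein was added from 0.7 or 1.5 nM, doubling to 3 µM, without and then with constant ligand, in 100 mM Tris-HCl pH 7.5, 80 mM KCl, 4 mM MgCl2, BSA, DTT, yeast tRNA and Tween-20. The apparent Kd is the median of filtered per-cluster fits of green signal normalised to red-channel RNA signal and control-cluster median Fmax.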

[1] = designed as: OFF switch for flavin mononucleotide, no ligand
[2] = ligand present: flavin mononucleotide, designed as: OFF switch for flavin mononucleotide
[3] = designed as: ON switch for flavin mononucleotide, no ligand
[4] = ligand present: flavin mononucleotide, designed as: ON switch for flavin mononucleotide

| Sequence | apparent Kd [1] | apparent Kd [2] | apparent Kd [3] | apparent Kd [4] |
| --- | --- | --- | --- | --- |
| UAAUUUUGUCAAGGAUAUGUAAUAUAGAUUAGAAAACAUGAGGAUCACCCAUGUAUAUGGUGGGAACAGAAGGUGAAUGGUGUA | 165 nM | 155 nM | – | – |
| CAGCGCUGUUGAGAGGAUAUGCGGUGAUGGACAUGAGGAUCACCCAUGUUAGCGAUAGCAUUACGGUAGAAGGCUCUACAGCUGC | – | – | 18.5 nM | 12.3 nM |
| GACCGAUAGUCAGGAUAUGCAUGGUUAGUUGAUUACAUGAGGAUCACCCAUGUAGAAGGGACUUUGGCUAAAUCCGUGAUGCGU | 22.3 nM | 51.7 nM | – | – |
| CUCGGACAUGAGGAUCACCCAUGUGAGGAUAUGAUGCGAUCGUCGAAAGACGAUAGCAUCAGAAGGUACAAAUG | 52 nM | 42.9 nM | – | – |
| GUAGCUACAUGAGGAUCACCCAUGUAGGAUAUCGCUAUUGUAAUCAUGUUACAUGAUUACAAUAGCGAGAAGGACGUGUGCUAC | 9.03 nM | 10.4 nM | – | – |
| UCACGGGACUAAGGAUAUACAUGAACUAUUAUUGUAGAAGGUAGAAUGUUAGAUUAUACACUAAACAUGAGGAUCACCCAUGUU | 21.1 nM | 19.6 nM | – | – |
| GUACCAUAUGAGAAGGCGAUCAUGAAACAUGAUCGAGGAUAUCAUGAAAACAUGAGGAUCACCCAUGUAUGGGUAUUAAGGUAC | – | – | 61.4 nM | 23.7 nM |
| UCGGACGUCGUAGGAUAUGUAGGAUAUUCCUACAUGAGGAUCACCCAUGUUGACAUGGAAGAAGGACAGAAGGACGAUGUCCAU | – | – | 192 nM | 4.7 nM |
| GCACUGGAUGUAGGAUAUCAGGACGAUAAGUCCUGAGAAGGACAUGAGGAUCACCCAUGUGAAAAUUACCAGUGCAAUAAUAUA | 14.4 nM | 39.9 nM | – | – |
| CAGACCUACGCAGGAUAUCUUGGGUGUUUCAUGGCAAGAGUCGGUACAUGAGGAUCACCCAUGUAAGAGAAGGGCGUUGCUAAA | 404 nM | 83 nM | – | – |
| UUUGCAUUCCGAGGAUAUUCAUAUAAUAACUACACAUGAGGAUCACCCAUGUGGCGAUAGCCUAGGGAGAAGGCGGUUUGCUUU | – | – | 22.8 nM | 21.3 nM |
| GUGGUUCGCGAGAAGGGAGCUUAAGGACGCGGCUCAGGAUAUCGUACAUGAGGAUCACCCAUGUGCUGGCAUCUCCAGUGCGUG | 118 nM | 56.1 nM | – | – |
| AAGUCAGCAGGAUAUGCGAUGGUGUACUAGGUAGUUUACCCACAUGAGGAUCACCCAUGUAGAAGGGCUGGCUA | 59.1 nM | 148 nM | – | – |
| GCAUGGUAUGAGAAGGCAUAUUUAAUCUAACAUCAUGUUUACAUGAGGAUCACCCAUGUUACCAAUGAGGAUAUCAUACCGUGC | 9.67 nM | 9.8 nM | – | – |
| AAAGGACGAGGAUAUACAUGAGGAUCACCCAUGUAAAAAGCAUAAUAAAAUAACUUAUGUAGAAGGCGUCCAAA | 21.9 nM | 108 nM | – | – |
| CACACAUGAGGAUCACCCAUGUCGUGGGCGGAAAACUGUGCACAGGAUAUGGUGAGUGCAACUCACCAGAAGGGUGGUCAGGAA | – | – | 122 nM | 63 nM |
| GGUUGGCGAGGAUAUACAUGAGGAUCACCCAUGUGGUCCUGCGGUGGUGUCGCCCUUUGUAGAAGGCGCGGGUC | 59.1 nM | 56.6 nM | – | – |
| AGUGUCAUCGAGAAGGCUUCAACAUGAGGAUCACCCAUGUUGUAAUAUGGGAGGAUAUCGAUGAUACAGCUACGUUUCGUAGCA | – | – | 7 nM | 5.03 nM |
| AUAUAACAUGAGGAUCACCCAUGUCACUAAAGUCGAGGAUAUGGGCAGGUUAUAUCCGAACCAGAAGGCGAAUUAU | – | – | 220 nM | 29.2 nM |
| UCUCGACAUGAGGAUCACCCAUGUCAGGAUAUUGUGUUUGAGGUUUUUUACCUUUUGGCAAGAAGGGAUGUGUG | 27.5 nM | 28.9 nM | – | – |
| AAUUAUAUACAGAAGGAGUUAAAAGGAGUAUUACUAGGAUAUGUUCACAUGAGGAUCACCCAUGUCAUAUUGGGAUUUAUUUUU | 27.2 nM | 25.7 nM | – | – |
| UUAUAUAGUGUGAGGAUAUGCUGGUCCUUGGAUCAGCAGAAGGCACAUGAGGAUCACCCAUGUAGUUAAAUUUA | 34.4 nM | 134 nM | – | – |
| GGGCGUGAAGGAUAUACAUGAGGAUCACCCAUGUGGGAGGAGAGUGGUGAGGAGGCUGGUAGAAGGUCAGGAGG | 39.1 nM | 32.9 nM | – | – |
| UGAGCUUGUGUGAGGAUAUGAGUUCGGAAAUGAGCUUAGAAGGCACAUGAGGAUCACCCAUGUAAGCGAGUUCG | 72.2 nM | 74.7 nM | – | – |

| Sequence | apparent Kd [1] | apparent Kd [2] | apparent Kd [3] | apparent Kd [4] |
| --- | --- | --- | --- | --- |
| CUUUUGUGAGGAUAUCAGUAGUAAUAAUAUAAAAUUACUACUGAGAAGGCACAUGAGGAUCACCCAUGUUCCUC | 37.2 nM | 185 nM | – | – |
| GGGCUGUCAGGAUAUGGGUCUGGGUCUGAAAGGGCUCGGGCUCAGAAGGGACAUGAGGAUCACCCAUGUGGCCC | 35.2 nM | 36.4 nM | – | – |
| AAGAAAGAAACAUAGGAUAUCAAGAAUAUAACAUGAGGAUCACCCAUGUAAAUACGAAAGUAUAAUGAGAAGGAUGGAUGAUCUUC | – | – | 93.7 nM | 89 nM |
| UGUUGAUAGCAGAAGGACAUGAGGAUCACCCAUGUAAGGUUACAAAUACAUGUAGGAUAUGCUAUUGACUAAGAGUGAGCGUUC | 43.4 nM | 565 nM | – | – |
| UCACCUGCCGAGGAUAUGAACGUAUUGAAUUGAUUAGAAGGCGGCACAUGAGGAUCACCCAUGUCACUGCACGC | 11.7 nM | 11.5 nM | – | – |
| GUGUGAUUAAGAGGAUAUAUACAACAUGAGGAUCACCCAUGUACCCGUGUAGUAGAAGGUUUGUUUUUAUAUAAUAAUAUAAUU | – | – | 29.3 nM | 27.9 nM |
| CUCCUCCCGAAGGAUAUCCACGCCAACUUCGUAGGAGAAGGUCGGACAUGAGGAUCACCCAUGUGGCCAUGGUU | 18.5 nM | 40.3 nM | – | – |
| GGAUAGGACAGAGGAUAUACGUGCUAGAGAUCCUAGCAAAAUUUCCUCACAUGAGGAUCACCCAUGUAGAAGGCUGUCCUAUCG | 15.5 nM | 417 nM | – | – |
| AAACAUGUCCGAGGAUAUCUGGAAACAUUUUCAAGAGAAGGCGGACAUGAGGAUCACCCAUGUCUCUCCUCAUCAACUACAAAU | 21.2 nM | 181 nM | – | – |
| ACCUAGCCCAGGCCCACGGCAUCACAGGAUAUGCCGAUAACAUGAGGAUCACCCAUGUCAACUCCGCAGAAGGGUGAUAUCGUG | – | – | 89.2 nM | 13.5 nM |
| GCACGAUAUCAGGAUAUGACUAGCUGCGGCUAGUCAGAAGGGAUGACAUGAGGAUCACCCAUGUGAUCACGUGC | 57.6 nM | 78.7 nM | – | – |
| UUAGUCAUGUAAGGAUAUCCGAUGCGAAGCGUUGGAGAAGGUACAUGAGGAUCACCCAUGUUCUGCGUCUGAGUACAGAUGCUA | 494 nM | 174 nM | – | – |
| CUGUUGUGGUGCUGCUUGGCUUGGAGAGAAGGGUGAUUCACAUGAGGAUCACCCAUGUAGGACUUACAGGAUAUUUCCGGGUCU | – | – | 17.8 nM | 18.8 nM |
| AUAGCUCUCUAGAAGGUCCAACCAGUAUACCAUCAGGUAUAUACGGUAGGGAGGAUAUGGGACAUGAGGAUCACCCAUGUGUAG | – | – | 57.8 nM | 44.8 nM |
| AGAUAGUCAGGAUAUACAUGGAUGAUACACGUAUUUCCACUACAUGAGGAUCACCCAUGUAGAAGGGACUAUCA | 27.6 nM | 15.1 nM | – | – |
| AGAGGUCGCACAGGAUAUCAUACAUGAGGAUCACCCAUGUCAGAAAACAAAUGAGAAGGGUGCGCAUUAAUUGCUUGUGAAGAA | – | – | 15.1 nM | 5.12 nM |
| AGUGUCAUCGAGAAGGCCUUAGGAACAUGAGGAUCACCCAUGUAACAUGGGAGGAUAUCGAUGAUACAGCUACGUUUCGUAGCA | – | – | 6.51 nM | 4.85 nM |
| UUAAUGUGAGGAUAUCAGGUGUGCUAGAGUACUGGUACAUCUGAGAAGGCACAUGAGGAUCACCCAUGUUCUUC | 36.9 nM | 110 nM | – | – |
| UCUGCAUAGUCAGGAUAUGCAAAAUUUAUUUUCUUCGGAAAAUAAAUAACAUGAGGAUCACCCAUGUAGAAGGGACUGUGCAGA | 16.9 nM | 14.7 nM | – | – |
| UUAAUUAUACAAGGAUAUCUAUCCUUAUCAAGACUUACAUGAGGAUCACCCAUGUUAAUAUAAUUAGAGAAGGUGUAAAUACAG | – | – | 17.4 nM | 24.1 nM |
| AGUCAGAGAGGAUAUACAUGGGAAAAAAAAGUAAGAUCCCUACAUGAGGAUCACCCAUGUAGAAGGCUCUGACA | 28.6 nM | 36 nM | – | – |
| CAGUUAAAAGUGAGGUCUUCGACAUGAGGAUCACCCAUGUACGAGGAUAUGUAAUAUACGGUAUAGCAGAAGGCGUAUGGGUGU | 20.9 nM | 46.9 nM | – | – |
| GGCGGCGCGGGCCACCGCAGAACCAGAAGGACAUGAGGAUCACCCAUGUAACAAAACAGGGCGGUGUAGGAUAUGGCAGGCCCG | 41.9 nM | 89.5 nM | – | – |
| AUUUGUAACCAGAAGGACAUGAGGAUCACCCAUGUAGGAUAUGGGCUUCUCAGGGCUGAGGAGUGAUCCCACAGGGACUUACGG | – | – | 117 nM | 18 nM |
